# Measured values as given in ChEMBL document CHEMBL3286372, “Design, synthesis and structure-activity relationship of novel semi-synthetic flavonoids as antiproliferative agents” (2014).
# Assays:
# [1] = Growth inhibition of human NCI-ADR-RES cells after 48 hrs by coulter counting analysis; assay type: functional
# Summary of the method: (§1)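 Five-dose NCI-60 follow-up, 0.01–100 µM, made from DMSO stock in buffered saline (final DMSO <1%), in duplicate wells. Cells in RPMI 1640 with 10% FBS at 6×10^4 cells/ml, 37 °C, 5% CO2, 48 h. Cells diluted tenfold in saline, Coulter-counted and corrected for dilution. GI50, TGI and LC50 taken from log concentration–percent growth curves.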
# [2] = tested on: CAKI-1; experiment: Growth inhibition of human CAKI-1 cells after 48 hrs by coulter counting analysis; assay type: functional; conditions: CAKI-1, 48 h
# Summary of the method: (§2)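 NCI five-dose screen at 0.01-100 µM, diluted from DMSO stocks in buffered saline (final DMSO <1%). Cells at 6×10^4 cells/ml in RPMI 1640 with 10% FBS, in duplicate wells, at 37 °C under 5% CO2 for 48 h. Cells diluted tenfold in saline and Coulter-counted. GI50, TGI and LC50 taken from log concentration-growth inhibition curves.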
# [3] = tested on: IGROV-1; experiment: Growth inhibition of human IGROV1 cells after 48 hrs by coulter counting analysis; assay type: functional; conditions: IGROV-1, 48 h; summary of the method: as §2
# [4] = tested on: MDA-MB-231; experiment: Growth inhibition of human MDA-MB-231 cells after 48 hrs by coulter counting analysis; assay type: functional; conditions: MDA-MB-231, 48 h; summary of the method: as §2
# [5] = tested on: MCF7; experiment: Growth inhibition of human MCF7 cells after 48 hrs by coulter counting analysis; assay type: functional; conditions: MCF7, 48 h; summary of the method: as §2
# [6] = tested on: RPMI-8226; experiment: Growth inhibition of human RPMI8226 cells after 48 hrs by coulter counting analysis; assay type: functional; conditions: RPMI-8226, 48 h; summary of the method: as §1
# [7] = tested on: NCI-H460; experiment: Growth inhibition of human NCI-H460 cells after 48 hrs by coulter counting analysis; assay type: functional; conditions: NCI-H460, 48 h; summary of the method: as §1
# [8] = Growth inhibition of human RXF393 cells after 48 hrs by coulter counting analysis; assay type: functional; conditions: RXF 393, 48 h; summary of the method: as §1
# [9] = Growth inhibition of human SF539 cells after 48 hrs by coulter counting analysis; assay type: functional; conditions: SF-539, 48 h; summary of the method: as §1
# [10] = tested on: SK-MEL-2; experiment: Growth inhibition of human SK-MEL-2 cells after 48 hrs by coulter counting analysis; assay type: functional; conditions: SK-MEL-2, 48 h; summary of the method: as §1
# [11] = tested on: NCI-H226; experiment: Growth inhibition of human NCI-H226 cells after 48 hrs by coulter counting analysis; assay type: functional; conditions: NCI-H226, 48 h; summary of the method: as §1
# [12] = tested on: CCRF-CEM; experiment: Growth inhibition of human CCRF-CEM cells after 48 hrs by coulter counting analysis; assay type: functional; summary of the method: as §2
# [13] = tested on: PC-3; experiment: Growth inhibition of human PC3 cells after 48 hrs by coulter counting analysis; assay type: functional; conditions: PC-3, 48 h; summary of the method: as §1
# [14] = tested on: SNB-19; experiment: Growth inhibition of human SNB19 cells after 48 hrs by coulter counting analysis; assay type: functional; conditions: SNB-19, 48 h; summary of the method: as §1
# [15] = target: Glycogen synthase kinase-3 beta (Homo sapiens) (UniProt P49841); experiment: Inhibition of GSK-3beta (unknown origin) at 20 uM after 30 mins by scintillation counting analysis relative to control
# Summary of the method: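 Recombinant kinases, cloned, expressed and purified in-house. Radiometric ³³P-ATP assay with kinase at ~10-50 nM final and 1-5 µg peptide or protein substrate. Compound at 20 µM final, in duplicate. Reaction started by adding ATP, run 30 min at ambient temperature, then spotted on P81 phosphocellulose. Plates washed in 1% phosphoric acid and counted by scintillation. No-substrate blank subtracted. Result is mean % activity change versus DMSO control.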
# [16] = tested on: NCI-H23; experiment: Growth inhibition of human NCI-H23 cells after 48 hrs by coulter counting analysis; assay type: functional; conditions: NCI-H23, 48 h; summary of the method: as §1
# [17] = Growth inhibition of human UACC62 cells after 48 hrs by coulter counting analysis; assay type: functional; conditions: UACC-62, 48 h
# Summary of the method: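 NCI five-dose screen, 0.01-100 µM, from DMSO stocks diluted in buffer saline (final DMSO <1%). Cells grown in RPMI 1640 + 10% FBS, seeded at 6×10^4 cells/ml, in duplicate wells. Exposure 48 h at 37 °C, 5% CO2. Cells diluted 10-fold in saline and counted by Coulter counter. GI50 derived from log concentration–percent growth inhibition curves. Controls carried matching PBS/saline/DMSO.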
# [18] = tested on: MDA-MB-468; experiment: Growth inhibition of human MDA-MB-468 cells after 48 hrs by coulter counting analysis; assay type: functional; conditions: MDA-MB-468, 48 h; summary of the method: as §1
# [19] = Growth inhibition of human MOLT4 cells after 48 hrs by coulter counting analysis; assay type: functional; conditions: MOLT-4, 48 h; summary of the method: as §1
# [20] = Growth inhibition of human SF295 cells after 48 hrs by coulter counting analysis; assay type: functional; conditions: SF-295, 48 h; summary of the method: as §1
# [21] = tested on: M14; experiment: Growth inhibition of human M14 cells after 48 hrs by coulter counting analysis; assay type: functional; conditions: M14, 48 h; summary of the method: as §2
# [22] = Growth inhibition of human BT549 cells after 48 hrs by coulter counting analysis; assay type: functional; conditions: BT-549, 48 h; summary of the method: as §2
# [23] = Growth inhibition of human NCI60 cells after 48 hrs by coulter counting analysis; assay type: functional; conditions: NCI60, 48 h
# Summary of the method: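 Five-dose screen (0.01-100 µM, DMSO-solubilized, under 1% DMSO final), cells in RPMI 1640 + 10% FBS at 6×10^4 cells/ml, duplicate wells, 37 °C, 5% CO2, 48 h. Cells then diluted tenfold in saline and counted by Coulter counter with dilution correction. Controls held buffer/saline/DMSO at matching dilutions. GI50 derived from log concentration-percent growth inhibition curves.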
# [24] = tested on: K562; experiment: Growth inhibition of human K562 cells after 48 hrs by coulter counting analysis; assay type: functional; conditions: K562, 48 h; summary of the method: as §2
# [25] = tested on: HT-29; experiment: Growth inhibition of human HT-29 cells after 48 hrs by coulter counting analysis; assay type: functional; conditions: HT-29, 48 h; summary of the method: as §2
# [26] = tested on: NCI-H322M; experiment: Growth inhibition of human NCI-H322M cells after 48 hrs by coulter counting analysis; assay type: functional; summary of the method: as §1
# [27] = Growth inhibition of human Hs 578T cells after 48 hrs by coulter counting analysis; assay type: functional; summary of the method: as §2
# [28] = Growth inhibition of human HCC2998 cells after 48 hrs by coulter counting analysis; assay type: functional; conditions: HCC 2998, 48 h; summary of the method: as §2
# [29] = Growth inhibition of human HOP92 cells after 48 hrs by coulter counting analysis; assay type: functional; conditions: HOP-92, 48 h; summary of the method: as §2
# [30] = tested on: NCI-H522; experiment: Growth inhibition of human NCI-H522 cells after 48 hrs by coulter counting analysis; assay type: functional; conditions: NCI-H522, 48 h; summary of the method: as §1
# [31] = tested on: A498; experiment: Growth inhibition of human A498 cells after 48 hrs by coulter counting analysis; assay type: functional; conditions: A498, 48 h; summary of the method: as §2
# [32] = Growth inhibition of human OVCAR3 cells after 48 hrs by coulter counting analysis; assay type: functional; conditions: OVCAR-3, 48 h; summary of the method: as §1
# [33] = tested on: T47D; experiment: Growth inhibition of human T47D cells after 48 hrs by coulter counting analysis; assay type: functional; summary of the method: as §1
# [34] = Growth inhibition of human LOXIMVI cells after 48 hrs by coulter counting analysis; assay type: functional; conditions: LOX IMVI; summary of the method: as §2
# [35] = tested on: ACHN; experiment: Growth inhibition of human ACHN cells after 48 hrs by coulter counting analysis; assay type: functional; summary of the method: as §2
# [36] = tested on: SNB-75; experiment: Growth inhibition of human SNB75 cells after 48 hrs by coulter counting analysis; assay type: functional; conditions: SNB-75, 48 h; summary of the method: as §1
# Chain of Glycogen synthase kinase-3 beta (Homo sapiens) (P49841 whole entry, looked up): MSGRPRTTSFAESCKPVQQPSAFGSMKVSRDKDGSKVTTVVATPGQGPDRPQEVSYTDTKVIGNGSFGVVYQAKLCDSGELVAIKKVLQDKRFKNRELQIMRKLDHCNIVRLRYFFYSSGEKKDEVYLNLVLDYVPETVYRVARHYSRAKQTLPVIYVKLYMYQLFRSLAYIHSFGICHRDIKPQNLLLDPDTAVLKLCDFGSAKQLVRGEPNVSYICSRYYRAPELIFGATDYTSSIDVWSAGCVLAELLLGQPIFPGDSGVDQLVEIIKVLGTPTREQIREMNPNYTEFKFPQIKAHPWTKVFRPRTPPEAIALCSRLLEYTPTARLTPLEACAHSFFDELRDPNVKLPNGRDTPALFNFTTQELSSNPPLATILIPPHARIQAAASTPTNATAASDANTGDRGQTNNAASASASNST
SMILES,GI50 [1] [µM],GI50 [2] [µM],GI50 [3] [µM],GI50 [4] [µM],GI50 [5] [µM],GI50 [6] [µM],GI50 [7] [µM],GI50 [8] [µM],GI50 [9] [µM],GI50 [10] [µM],GI50 [11] [µM],GI50 [12] [µM],GI50 [13] [µM],GI50 [14] [µM],inhibition [15] [%],GI50 [16] [µM],GI50 [17] [µM],GI50 [18] [µM],GI50 [19] [µM],GI50 [20] [µM],further results
C=CCc1c2c(c(OC)c3ccoc13)C(=O)/C(=C/c1ccccc1OC)O2,2.82,3.15,5.27,4.59,2.92,3.51,3.46,2.47,5.45,6.06,3.22,3.44,5.25,5.83,56,2.88,4.14,2.46,3.52,3.67,GI50 [21]: 8.19 µM; GI50 [22]: 4.44 µM; LC50 [23]: 100 µM; TGI [23]: 58.9 µM; GI50 [24]: 3.51 µM; GI50 [25]: 3.98 µM; GI50 [26]: 5.93 µM; GI50 [27]: 5.29 µM; GI50 [28]: 2.85 µM; GI50 [29]: 2.07 µM; GI50 [30]: 3.16 µM; GI50 [31]: 5.81 µM; GI50 [32]: 3.28 µM; GI50 [33]: 4.34 µM; GI50 [34]: 3.13 µM; GI50 [35]: 4.32 µM; GI50 [36]: 1.44 µM
C=CCc1c(O)c(C(=O)/C=C/c2ccc(Cl)cc2)c(OC)c2ccoc12,2.23,2.61,3.46,4.3,2.51,3.04,3.2,1.72,1.79,3.97,1.52,3.33,3.81,2.85,80,2.78,2.88,2.27,2.61,2.77,GI50 [21]: 5.08 µM; GI50 [22]: 3 µM; LC50 [23]: 37.1 µM; TGI [23]: 11 µM; GI50 [24]: 3.25 µM; GI50 [25]: 1.89 µM; GI50 [26]: 4.88 µM; GI50 [27]: 4.02 µM; GI50 [28]: 1.79 µM; GI50 [29]: 1.69 µM; GI50 [30]: 1.88 µM; GI50 [31]: 2.77 µM; GI50 [32]: 1.97 µM; GI50 [33]: 3.29 µM; GI50 [34]: 1.63 µM; GI50 [35]: 2.31 µM; GI50 [36]: 2.01 µM
COc1c2ccoc2c(/C=C/C=O)c2oc(-c3ccccc3)cc(=O)c12,3.01,15.4,17.5,4.1,2.72,2.24,11.3,4.26,3.59,10.6,4.14,1.85,3.23,12,58,2.44,5.45,7.02,2.06,13.6,GI50 [21]: 3.32 µM; GI50 [22]: 2.88 µM; LC50 [23]: 87.1 µM; TGI [23]: 35.5 µM; GI50 [24]: 3.21 µM; GI50 [25]: 25.1 µM; GI50 [26]: 9.69 µM; GI50 [27]: 7.2 µM; GI50 [28]: 16.1 µM; GI50 [29]: 11.5 µM; GI50 [30]: 17.6 µM; GI50 [31]: 7.44 µM; GI50 [32]: 5.19 µM; GI50 [33]: 2.14 µM; GI50 [34]: 1.48 µM; GI50 [35]: 20.8 µM; GI50 [36]: 8.3 µM
C=CCc1c(O)c(C(=O)/C=C/c2ccccc2)c(OC)c2ccoc12,1.88,2.8,3.35,3.11,2.73,1.88,2.79,1.85,1.71,3.04,1.48,2.75,3.68,2.85,38,2.52,2.74,3.07,2.17,2.44,GI50 [21]: 5.36 µM; GI50 [22]: 2.63 µM; LC50 [23]: 41.7 µM; TGI [23]: 11.2 µM; GI50 [24]: 2.87 µM; GI50 [25]: 3.01 µM; GI50 [26]: 3.19 µM; GI50 [27]: 3.9 µM; GI50 [28]: 1.73 µM; GI50 [29]: 1.33 µM; GI50 [30]: 2.15 µM; GI50 [31]: 1.74 µM; GI50 [32]: 2.46 µM; GI50 [33]: 4.11 µM; GI50 [34]: 1.56 µM; GI50 [35]: 3.79 µM; GI50 [36]: 1.39 µM
